In ChEMBL document CHEMBL4038329, “Side-Chain Modified Ergosterol and Stigmasterol Derivatives as Liver X Receptor Agonists” (J Med Chem, 2017):
Active and inactive are the calls of the source. No cut-off for these calls is given here.

How the values were obtained:
[1] = target: T1, Oxysterols receptor LXR-alpha (Homo sapiens) (UniProt Q13133); test: Activation of GAL4 fused human LXR alpha expressed in HEK293 cells after 24 hrs by luciferase reporter gene assay relative to 22R-HC; assay type: cell-based
T1 sequence (whole entry): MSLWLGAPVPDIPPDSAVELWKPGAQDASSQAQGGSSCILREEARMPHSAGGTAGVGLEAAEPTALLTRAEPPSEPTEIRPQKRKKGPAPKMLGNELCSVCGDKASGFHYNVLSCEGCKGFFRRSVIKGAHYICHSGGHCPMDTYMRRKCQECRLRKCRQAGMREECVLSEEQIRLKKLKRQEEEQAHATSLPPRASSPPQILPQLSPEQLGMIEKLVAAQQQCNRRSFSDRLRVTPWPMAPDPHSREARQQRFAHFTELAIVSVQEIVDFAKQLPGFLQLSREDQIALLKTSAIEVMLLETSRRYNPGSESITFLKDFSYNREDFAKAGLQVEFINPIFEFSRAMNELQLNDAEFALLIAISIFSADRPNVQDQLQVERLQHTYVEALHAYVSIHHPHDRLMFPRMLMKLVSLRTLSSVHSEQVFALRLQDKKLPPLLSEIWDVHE
Outline: (§1)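 HEK293 cells carrying the Gal4-LXR-α or Gal4-LXR-β chimera plus the pMH100X4-TK-luc and Renilla reporters. Treatment started 6 h post-transfection and ran 24 h. Dual luciferase read-out. Efficacy is given as % of the response to 8 μM 22R-HC, ± SD, from three to five independent experiments.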

[2] = target: T2, Oxysterols receptor LXR-beta (Homo sapiens) (UniProt P55055); test: Activation of GAL4 fused human LXR beta expressed in HEK293 cells after 24 hrs by luciferase reporter gene assay relative to 22R-HC; assay type: cell-based; outline: as §1
T2 sequence (whole entry): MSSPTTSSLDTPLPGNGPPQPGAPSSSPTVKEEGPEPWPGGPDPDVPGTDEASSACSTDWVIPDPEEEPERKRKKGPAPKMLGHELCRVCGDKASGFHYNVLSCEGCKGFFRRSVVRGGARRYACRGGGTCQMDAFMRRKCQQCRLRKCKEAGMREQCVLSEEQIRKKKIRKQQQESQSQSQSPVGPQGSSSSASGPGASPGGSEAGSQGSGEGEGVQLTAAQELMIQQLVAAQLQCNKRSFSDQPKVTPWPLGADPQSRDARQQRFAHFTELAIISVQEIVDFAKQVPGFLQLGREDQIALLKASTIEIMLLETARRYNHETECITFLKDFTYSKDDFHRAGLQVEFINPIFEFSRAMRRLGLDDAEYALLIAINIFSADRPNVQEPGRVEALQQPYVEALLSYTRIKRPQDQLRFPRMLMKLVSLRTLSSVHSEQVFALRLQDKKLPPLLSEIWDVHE

[3] = Agonist activity at LXR in human HepG2 cells assessed as upregulation of FASN mRNA levels at 10 uM after 6 hrs by qPCR analysis; assay type: cell-based
Outline: (§2)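 HepG2 cells treated with ligand (10 μM). Total RNA was extracted with TRIZOL; 2 µg was reverse-transcribed (1 h, 42 °C). SREBP1c, FASN and SCD1 transcripts were measured by qPCR. Mean ± SD of three biological samples; ANOVA with Dunnett's test.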

[4] = Agonist activity at LXR in human HepG2 cells assessed as upregulation of SREBP1c mRNA levels at 10 uM after 6 hrs by qPCR analysis; assay type: cell-based; outline: as §2
[5] = Agonist activity at LXR in human U937 cells assessed as upregulation of SCD1 mRNA levels at 10 uM after 6 hrs by qPCR analysis relative to control; assay type: cell-based; conditions: human, 6 h, 10 µM
Outline: (§3)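 U937 cells, 3x10⁶ in 10 ml RPMI with 10% FBS, differentiated with PMA 10 ng/ml for 72 h at 37 °C, then treated with ligand (10 μM) for 6 h. Total RNA was isolated with TRIZOL; 2 µg was reverse-transcribed for 1 h at 42 °C. Transcripts were measured by qPCR. Mean ± SD of three biological samples; ANOVA with Dunnett's test.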

[6] = Agonist activity at LXR in human U937 cells assessed as upregulation of SREBP1c mRNA levels at 10 uM after 6 hrs by qPCR analysis; assay type: cell-based; outline: as §3
[7] = Agonist activity at LXR in human U937 cells assessed as upregulation of FASN mRNA levels at 10 uM after 6 hrs by qPCR analysis; assay type: cell-based; outline: as §3
[8] = Agonist activity at LXR in human HepG2 cells assessed as upregulation of SCD1 mRNA levels at 10 uM after 6 hrs by qPCR analysis; assay type: cell-based; outline: as §2
[9] = target: T3, Nuclear receptor subfamily 1 group I member 2 (Homo sapiens, UniProt O75469); test: Activation of GAL4 fused human PXR expressed in HEK293 cells at 10 uM by luciferase reporter gene assay; conditions: hek293, 10 µM
T3 sequence (O75469 whole entry): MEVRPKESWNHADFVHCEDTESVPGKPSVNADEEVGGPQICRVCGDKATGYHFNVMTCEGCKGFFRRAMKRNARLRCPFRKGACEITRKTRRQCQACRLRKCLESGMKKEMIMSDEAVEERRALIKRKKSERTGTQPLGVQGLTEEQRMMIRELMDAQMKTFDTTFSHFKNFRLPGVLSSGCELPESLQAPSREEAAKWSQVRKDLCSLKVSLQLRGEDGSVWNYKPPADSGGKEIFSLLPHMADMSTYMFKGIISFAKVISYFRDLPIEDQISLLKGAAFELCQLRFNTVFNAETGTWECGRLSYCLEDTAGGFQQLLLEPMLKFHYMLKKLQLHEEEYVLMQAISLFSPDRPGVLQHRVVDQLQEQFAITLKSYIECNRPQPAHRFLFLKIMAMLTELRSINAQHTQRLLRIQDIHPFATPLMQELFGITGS

HEK293 = test: Activation of GAL4 fused human RXR expressed in HEK293 cells at 10 uM after 24 hrs by luciferase reporter gene assay
[10] = target: T4, Peroxisome proliferator-activated receptor gamma (Homo sapiens) (UniProt P37231); test: Activation of GAL4 fused human PPARgamma expressed in HEK293 cells at 10 uM after 24 hrs by luciferase reporter gene assay
T4 sequence (whole entry): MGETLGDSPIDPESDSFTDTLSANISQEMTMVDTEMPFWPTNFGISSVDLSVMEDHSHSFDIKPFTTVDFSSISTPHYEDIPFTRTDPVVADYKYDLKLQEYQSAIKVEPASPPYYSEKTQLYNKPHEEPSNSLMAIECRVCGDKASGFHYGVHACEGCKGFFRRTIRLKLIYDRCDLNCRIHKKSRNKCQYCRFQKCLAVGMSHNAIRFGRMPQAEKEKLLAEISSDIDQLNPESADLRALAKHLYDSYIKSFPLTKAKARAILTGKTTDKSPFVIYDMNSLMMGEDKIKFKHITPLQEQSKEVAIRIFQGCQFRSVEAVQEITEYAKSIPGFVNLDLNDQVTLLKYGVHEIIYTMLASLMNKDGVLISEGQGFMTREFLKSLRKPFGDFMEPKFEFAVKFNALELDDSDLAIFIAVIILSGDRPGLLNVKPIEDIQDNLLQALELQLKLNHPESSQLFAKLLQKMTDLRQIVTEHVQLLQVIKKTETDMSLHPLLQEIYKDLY

Homo sapiens [11] = organism: Homo sapiens; test: Agonist activity at LXR in human U937 cells assessed as upregulation of ABCA1 mRNA levels at 10 uM after 6 hrs by qPCR analysis; assay type: cell-based; outline: as §3
Homo sapiens [12] = organism: Homo sapiens; test: Agonist activity at LXR in human U937 cells assessed as downregulation of LPS-induced CCL2 mRNA expression at 10 uM after 6 hrs by qPCR analysis; assay type: cell-based
Outline: (§4)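 PMA-differentiated U937 cells (10 ng/ml PMA, 72 h) were given LPS 100 ng/ml together with compound (10 μM) for 6 h. CCL2 and TNFα mRNA were measured by qPCR after TRIZOL RNA extraction and reverse transcription. Three biological samples per group, mean ± SD.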

[13] = target: T5, Bile acid receptor (Homo sapiens) (UniProt Q96RI1); test: Activation of GAL4 fused human FXR expressed in HEK293 cells at 10 uM by luciferase reporter gene assay
T5 sequence (whole entry): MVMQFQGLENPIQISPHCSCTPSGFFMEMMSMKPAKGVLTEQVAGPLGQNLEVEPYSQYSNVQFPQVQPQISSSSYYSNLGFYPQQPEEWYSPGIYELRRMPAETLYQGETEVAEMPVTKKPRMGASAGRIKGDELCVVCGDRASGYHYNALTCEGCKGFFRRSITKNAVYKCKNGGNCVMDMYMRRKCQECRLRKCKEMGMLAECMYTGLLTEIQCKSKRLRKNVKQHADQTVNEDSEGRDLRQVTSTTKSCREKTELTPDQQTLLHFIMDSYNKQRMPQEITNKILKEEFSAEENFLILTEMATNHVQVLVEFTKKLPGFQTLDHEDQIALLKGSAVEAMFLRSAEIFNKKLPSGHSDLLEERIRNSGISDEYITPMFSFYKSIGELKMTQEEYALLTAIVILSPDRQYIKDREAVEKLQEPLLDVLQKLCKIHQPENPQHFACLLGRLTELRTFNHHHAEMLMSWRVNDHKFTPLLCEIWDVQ

[14] = target: T6, Oxysterols receptor LXR-beta (Homo sapiens, UniProt P55055); test: Activation of GAL4 fused human LXR beta expressed in HEK293 cells after 24 hrs by luciferase reporter gene assay; assay type: cell-based
T6 sequence (P55055 whole entry): T2 sequence (whole entry)
Outline: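 HEK293 cells (4x10⁴/well), grown in DMEM with 10% FBS at 37 °C under 5% CO₂, transiently co-transfected with pMH100X4-TK-luc, Renilla and the Gal4-LXR-α or Gal4-LXR-β plasmid. Dosing began 6 h after transfection and lasted 24 h, at 32, 16, 8, 4, 2 and 1 μM. Dual luciferase read-out. EC50 came from dose-response curves, averaged over three to five independent experiments, ± SD.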

Homo sapiens [15] = organism: Homo sapiens; test: Agonist activity at LXR in human U937 cells assessed as downregulation of LPS-induced TNFalpha mRNA expression at 10 uM after 6 hrs by qPCR analysis; assay type: cell-based; outline: as §4
[16] = Agonist activity at LXR in human U937 cells assessed as upregulation of SCD1 mRNA levels at 10 uM after 16 hrs by qPCR analysis; assay type: cell-based
[17] = Agonist activity at LXR in human U937 cells assessed as upregulation of FASN mRNA levels at 10 uM after 16 hrs by qPCR analysis; assay type: cell-based

Activity [13]	SMILES	Efficacy [1]	Efficacy [2]	Activity [3]	Activity [4]	Activity [5]	Activity [6]	Activity [7]	Activity [8]	Activity [9]	Activity (HEK293)	Activity [10]	Activity (Homo sapiens [11])	Activity (Homo sapiens [12])	EC50 [14]	Activity (Homo sapiens [15])	Activity [16]	Activity [17]
	CC(C)[C@@H](C)[C@H]1O[C@@H]1[C@@H](C)[C@H]1CC[C@H]2C3=CC=C4C[C@@H](O)CC[C@]4(C)[C@H]3CC[C@]12C	93.2%	30.4%	Not Active	Not Active	Not Active	Not Active	Not Active	Not Active	Active	inactive	inactive						
	CC(C)[C@@H](C)C[C@H](O)[C@@H](C)[C@H]1CC[C@H]2C3=CC=C4C[C@@H](O)CC[C@]4(C)[C@H]3CC[C@]12C			Not Active	Not Active	Not Active	Not Active	Not Active	Not Active	Active	inactive	inactive	Active	Active				
Active	CC[C@H](C[C@@H](O)[C@@H](C)[C@H]1CC[C@H]2[C@@H]3CC=C4C[C@@H](O)CC[C@]4(C)[C@H]3CC[C@]12C)C(C)C			Not Active	Not Active	Not Active	Not Active	Not Active	Not Active		inactive	inactive	Active					
	CC(C)[C@@H](C)[C@@H](O)C[C@@H](C)[C@H]1CC[C@H]2C3=CC=C4C[C@@H](O)CC[C@]4(C)[C@H]3CC[C@]12C	159%		Not Active	Not Active	Not Active	Not Active	Not Active	Not Active	Active	inactive	inactive	Active	Active	Not Active	Active		
	CC(C)CC[C@@H](O)[C@@H](C)[C@H]1CC[C@H]2[C@@H]3CC=C4C[C@@H](O)CC[C@]4(C)[C@H]3CC[C@]12C [22(R)-HYDROXYCHOLESTEROL]			Not Active	Not Active	Not Active	Not Active	Not Active	Not Active				Active			Active	Not Active	Not Active
